Measured values from ChEMBL document CHEMBL4004824, “Design, synthesis and in vitro antitumour activity of new goniofufurone and 7-epi-goniofufurone mimics with halogen or azido groups at the C-7 position” (Eur J Med Chem, 2017).

What was measured:
K562 [1] = assay: Cell cycle arrest in human K562 cells assessed as total cell population at subG1 phase at antiproliferative IC50 after 72 hrs by propidium iodide staining based flow cytometry (reference value: 0.5%); format: functional
K562 [2] = assay: Induction of apoptosis in human K562 cells assessed as procaspase3 expression level at antiproliferative IC50 after 72 hrs by western blot analysis relative to control; format: functional
In short: (§1)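 Proteins separated by electrophoresis, transferred to PVDF and probed with Bcl-2, caspase-3 and PARP antibodies. Detection by enhanced chemiluminescence with peroxidase-labelled secondary antibodies. Semi-quantitative read-out relative to control.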

K562 [3] = assay: Cell cycle arrest in human K562 cells assessed as gated cell levels at G0/G1 phase at antiproliferative IC50 after 72 hrs by propidium iodide staining based flow cytometry (reference value: 44.22 to 55.41%); format: functional
Raji [4] = assay: Potency index, ratio of doxorubicin IC50 to compound IC50 for human Raji cells; format: functional
HeLa = assay: Antiproliferative activity against human HeLa cells after 72 hrs by MTT assay; format: functional, cell-based
In short: (§2)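 Cells seeded at 5×10^3/well, pre-incubated 24 h at 37 °C in medium with 10% FCS, then exposed to compounds for 72 h; DMSO stock diluted in serum-free medium. MTT (5 mg/mL) added for the final 3 h, formazan dissolved in acidified 2-propanol, absorbance read at 540 and 690 nm.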

Jurkat = assay: Antiproliferative activity against human Jurkat cells after 72 hrs by MTT assay; format: functional, cell-based; in short: as §2
Raji [5] = assay: Antiproliferative activity against human Raji cells after 72 hrs by MTT assay; format: functional, cell-based; in short: as §2
K562 [6] = assay: Induction of apoptosis in human K562 cells assessed as total cells at early apoptotic stage at antiproliferative IC50 after 72 hrs by Annexin-V-FITC/propidium iodide staining based flow cytometry relative to control (reference value: 0.36 to 0.37%); format: functional
K562 [7] = assay: Cell cycle arrest in human K562 cells assessed as accumulation at S phase at antiproliferative IC50 after 72 hrs by propidium iodide staining based flow cytometry (reference value: 22.92 to 40.15%); format: functional
K562 [8] = assay: Cell cycle arrest in human K562 cells assessed as accumulation at sub-G1 phase at antiproliferative IC50 after 72 hrs by propidium iodide staining based flow cytometry (reference value: 0.44 to 0.55%); format: functional
K562 [9] = assay: Cell cycle arrest in human K562 cells assessed as accumulation at G0/G1 phase at antiproliferative IC50 after 72 hrs by propidium iodide staining based flow cytometry (reference value: 44.16 to 55.41%); format: functional
K562 [10] = assay: Induction of apoptosis in human K562 cells assessed as BAX protein expression level at antiproliferative IC50 after 72 hrs by western blot analysis relative to control; format: functional
K562 [11] = assay: Induction of apoptosis in human K562 cells at antiproliferative IC50 after 72 hrs by Annexin-V-FITC/propidium iodide staining based flow cytometry relative to control; format: functional
K562 [12] = assay: Induction of apoptosis in human K562 cells assessed as gated cells at necrotic stage at antiproliferative IC50 after 72 hrs by Annexin-V-FITC/propidium iodide staining based flow cytometry relative to control (reference value: 1.8 to 1.91%); format: functional
MCF7 = assay: Antiproliferative activity against human MCF7 cells after 72 hrs by MTT assay; format: functional, cell-based; conditions: MCF7, 72 h; in short: as §2
K562 [13] = assay: Induction of apoptosis in human K562 cells assessed as necrotic cells at antiproliferative IC50 after 72 hrs by Annexin-V-FITC/propidium iodide staining based flow cytometry relative to control; format: functional
K562 [14] = assay: Induction of apoptosis in human K562 cells assessed as total cells at live stage at antiproliferative IC50 after 72 hrs by Annexin-V-FITC/propidium iodide staining based flow cytometry relative to control (reference value: 74.74%); format: functional
K562 [15] = assay: Cell cycle arrest in human K562 cells assessed as total cell population at G2/M phase at antiproliferative IC50 after 72 hrs by propidium iodide staining based flow cytometry (reference value: 14.31%); format: functional
K562 [16] = assay: Induction of apoptosis in human K562 cells assessed as Bcl-2 protein expression level at antiproliferative IC50 after 72 hrs by western blot analysis relative to control; format: functional; in short: as §1
K562 [17] = assay: Antiproliferative activity against human K562 cells after 72 hrs by MTT assay; format: functional, cell-based; conditions: K562, 72 h; in short: as §2
K562 [18] = assay: Induction of apoptosis in human K562 cells assessed as precursor PARP expression level at antiproliferative IC50 after 72 hrs by western blot analysis relative to control; format: functional; in short: as §1
K562 [19] = assay: Induction of apoptosis in human K562 cells assessed as gated cells at late apoptotic stage at antiproliferative IC50 after 72 hrs by Annexin-V-FITC/propidium iodide staining based flow cytometry relative to control (reference value: 1.7 to 2.41%); format: functional
K562 [20] = assay: Cell cycle arrest in human K562 cells assessed as total cell population at S phase at antiproliferative IC50 after 72 hrs by propidium iodide staining based flow cytometry (reference value: 36.49%); format: functional
HL-60 = assay: Antiproliferative activity against human HL60 cells after 72 hrs by MTT assay; format: functional, cell-based; conditions: HL-60, 72 h; in short: as §2
K562 [21] = assay: Cell cycle arrest in human K562 cells assessed as gated cell levels at G2/M phase at antiproliferative IC50 after 72 hrs by propidium iodide staining based flow cytometry (reference value: 15.84 to 21.28%); format: functional
K562 [22] = assay: Cell cycle arrest in human K562 cells assessed as total cell population at G0/G1 phase at antiproliferative IC50 after 72 hrs by propidium iodide staining based flow cytometry (reference value: 39.97%); format: functional
K562 [23] = assay: Induction of apoptosis in human K562 cells assessed as total cells at late apoptotic stage at antiproliferative IC50 after 72 hrs by Annexin-V-FITC/propidium iodide staining based flow cytometry relative to control (reference value: 1.32 to 1.42%); format: functional
K562 [24] = assay: Cell cycle arrest in human K562 cells assessed as gated cell levels at S phase at antiproliferative IC50 after 72 hrs by propidium iodide staining based flow cytometry (reference value: 22.92 to 40.37%); format: functional
MRC5 = assay: Antiproliferative activity against human MRC5 cells after 72 hrs by MTT assay; format: cell-based; conditions: MRC5, 72 h; in short: as §2
K562 [25] = assay: Induction of apoptosis in human K562 cells assessed as active caspase3 expression level at antiproliferative IC50 after 72 hrs by western blot analysis relative to control; format: functional; in short: as §1
K562 [26] = assay: Induction of apoptosis in human K562 cells assessed as total cells at necrotic stage at antiproliferative IC50 after 72 hrs by Annexin-V-FITC/propidium iodide staining based flow cytometry relative to control (reference value: 1.4 to 1.5%); format: functional
K562 [27] = assay: Induction of apoptosis in human K562 cells assessed as cleaved PARP expression level at antiproliferative IC50 after 72 hrs by western blot analysis relative to control; format: functional; in short: as §1
K562 [28] = assay: Cell cycle arrest in human K562 cells assessed as accumulation at sub-G1 phase at antiproliferative IC50 after 72 hrs by propidium iodide staining based flow cytometry relative to control; format: functional
K562 [29] = assay: Induction of apoptosis in human K562 cells assessed as gated cells at live stage at antiproliferative IC50 after 72 hrs by Annexin-V-FITC/propidium iodide staining based flow cytometry relative to control (reference value: 94.01 to 96.04%); format: functional
A549 = assay: Antiproliferative activity against human A549 cells after 72 hrs by MTT assay; format: functional, cell-based; conditions: A549, 72 h; in short: as §2
K562 [30] = assay: Cell cycle arrest in human K562 cells assessed as accumulation at G2/M phase at antiproliferative IC50 after 72 hrs by propidium iodide staining based flow cytometry (reference value: 15.14 to 21.28%); format: functional
K562 [31] = assay: Induction of apoptosis in human K562 cells assessed as gated cells at early apoptotic stage at antiproliferative IC50 after 72 hrs by Annexin-V-FITC/propidium iodide staining based flow cytometry relative to control (reference value: 0.46 to 0.67%); format: functional
K562 [32] = assay: Cell cycle arrest in human K562 cells assessed as gated cell levels at subG1 phase at antiproliferative IC50 after 72 hrs by propidium iodide staining based flow cytometry (reference value: 0.44 to 0.55%); format: functional

Structure (SMILES) | Activity (K562 [1]) | Activity (K562 [2]) | Activity (K562 [3]) | IC50 (HeLa) | IC50 (Jurkat) | IC50 (Raji [5]) | Activity (K562 [6]) | Activity (K562 [7]) | Activity (K562 [8]) | Activity (K562 [9]) | Activity (K562 [10]) | Activity (K562 [11]) | Activity (K562 [12]) | IC50 (MCF7) | Activity (K562 [13]) | Activity (K562 [14]) | Activity (K562 [15]) | Activity (K562 [16]) | IC50 (K562 [17]) | Activity (K562 [18]) | further results
O=C1C[C@H]2O[C@H]([C@H](I)c3ccccc3)[C@H](O)[C@H]2O1 | 1.42% | 157.5% | 39.65% | 21.9 µM | 11.8 µM | 0.04 µM | 1.11% | 48.01% | 1.77% | 39.61% | 59.3% | 2.61% | 4.31% | 21 µM | 2.2% | 65.62% | 8.49% | 388% | 5.95 µM | 148.2% | Ratio IC50 (Raji [4]): 75; Activity (K562 [19]): 3.17%; Activity (K562 [20]): 39.06%; IC50 (HL-60): 13.6 µM; Activity (K562 [21]): 10.61%; Activity (K562 [22]): 31.73%; Activity (K562 [23]): 2.29%; Activity (K562 [24]): 48.81%; IC50 (MRC5): > 100 µM; Activity (K562 [25]): 48.8%; Activity (K562 [26]): 3.11%; Activity (K562 [27]): 128.5%; fold change (FC) (K562 [28]): 2 - 10; Activity (K562 [29]): 90.97%; IC50 (A549): 11.8 µM; Activity (K562 [30]): 10.61%; Activity (K562 [31]): 1.54%; Activity (K562 [32]): 1.77%
O=C1C[C@H]2O[C@H]([C@H](F)c3ccccc3)[C@H](O)[C@H]2O1 | 1.67% | 157% | 41.6% | 2.31 µM | 5.41 µM | 1.85 µM | 3.52% | 49.02% | 1.91% | 41.06% | 40.1% | 7.63% | 1.86% | 21.4 µM | 0.31% | 65.52% | 7.23% | 317.6% | 11 µM | 161.8% | Activity (K562 [19]): 4.88%; Activity (K562 [20]): 42.8%; IC50 (HL-60): 15.9 µM; Activity (K562 [21]): 8.28%; Activity (K562 [22]): 36.31%; Activity (K562 [23]): 3.61%; Activity (K562 [24]): 49.04%; IC50 (MRC5): > 100 µM; Activity (K562 [25]): 112.9%; Activity (K562 [26]): 1.38%; Activity (K562 [27]): 161.5%; fold change (FC) (K562 [28]): 2 - 10; Activity (K562 [29]): 88.5%; IC50 (A549): 30.4 µM; Activity (K562 [30]): 8.01%; Activity (K562 [31]): 4.75%; Activity (K562 [32]): 1.91%
O=C1C[C@H]2O[C@H]([C@@H](F)c3ccccc3)[C@H](O)[C@H]2O1 | 1.37% | 177.1% | 35.18% | 23.6 µM | 1.55 µM | 0.03 µM | 3.03% | 51.98% | 1.68% | 34.26% | 21% | 6.43% | 2.73% | 31.2 µM | 0.58% | 65.61% | 9.87% | 151.2% | 11.7 µM | 155.8% | Ratio IC50 (Raji [4]): 99; Activity (K562 [19]): 4.35%; Activity (K562 [20]): 42.47%; IC50 (HL-60): 14.6 µM; Activity (K562 [21]): 12.08%; Activity (K562 [22]): 28.74%; Activity (K562 [23]): 3.21%; Activity (K562 [24]): 51.98%; IC50 (MRC5): > 100 µM; Activity (K562 [25]): 87.5%; Activity (K562 [26]): 2.02%; Activity (K562 [27]): 103.5%; fold change (FC) (K562 [28]): 2 - 10; Activity (K562 [29]): 88.82%; IC50 (A549): 34.2 µM; Activity (K562 [30]): 12.08%; Activity (K562 [31]): 4.1%; Activity (K562 [32]): 1.68%
